Laboratory results reported in ChEMBL document CHEMBL2424622, “Development of amino-pyrimidine inhibitors of c-Jun N-terminal kinase (JNK): kinase profiling guided optimization of a 1,2,3-benzotriazole lead” (Bioorg Med Chem Lett, 2013).

Legend:
[1] = target: Serine/threonine-protein kinase 33 (Homo sapiens) (UniProt Q9BYT3); test: Competitive binding affinity to STK33 (unknown origin) at 10 uM in presence of ATP relative to control
[2] = target: T1, Calcium/calmodulin-dependent protein kinase type IV (Homo sapiens) (UniProt Q16566); test: Competitive binding affinity to CAMK4 (unknown origin) at 10 uM in presence of ATP relative to control
T1 sequence (whole entry): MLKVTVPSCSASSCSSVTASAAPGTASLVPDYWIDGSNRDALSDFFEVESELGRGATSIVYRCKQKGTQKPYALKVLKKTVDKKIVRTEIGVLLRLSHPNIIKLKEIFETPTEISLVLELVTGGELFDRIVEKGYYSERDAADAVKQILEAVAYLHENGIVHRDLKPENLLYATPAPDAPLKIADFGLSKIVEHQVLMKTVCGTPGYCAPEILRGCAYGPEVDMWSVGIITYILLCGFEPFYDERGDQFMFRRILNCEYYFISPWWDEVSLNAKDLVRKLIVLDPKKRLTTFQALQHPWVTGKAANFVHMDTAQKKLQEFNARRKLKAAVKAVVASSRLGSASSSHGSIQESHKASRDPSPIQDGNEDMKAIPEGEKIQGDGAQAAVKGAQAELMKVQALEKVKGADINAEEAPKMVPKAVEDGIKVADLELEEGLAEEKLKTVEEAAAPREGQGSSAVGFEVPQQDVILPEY

[3] = target: T2, Serine/threonine-protein kinase 3 (Homo sapiens) (UniProt Q13188); test: Competitive binding affinity to MST2 (unknown origin) at 10 uM in presence of ATP relative to control
T2 sequence (whole entry): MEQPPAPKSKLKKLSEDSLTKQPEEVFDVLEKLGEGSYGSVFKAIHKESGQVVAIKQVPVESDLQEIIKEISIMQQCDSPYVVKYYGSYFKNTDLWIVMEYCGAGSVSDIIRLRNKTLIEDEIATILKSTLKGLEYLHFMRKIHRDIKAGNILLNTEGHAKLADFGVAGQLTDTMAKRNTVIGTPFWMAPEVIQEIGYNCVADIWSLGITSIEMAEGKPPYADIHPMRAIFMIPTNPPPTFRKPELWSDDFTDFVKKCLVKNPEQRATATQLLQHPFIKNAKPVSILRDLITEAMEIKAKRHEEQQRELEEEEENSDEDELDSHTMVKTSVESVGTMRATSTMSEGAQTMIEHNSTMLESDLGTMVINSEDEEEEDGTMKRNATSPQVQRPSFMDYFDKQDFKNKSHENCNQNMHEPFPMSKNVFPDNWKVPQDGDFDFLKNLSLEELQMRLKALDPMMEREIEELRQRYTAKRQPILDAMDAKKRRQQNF

[4] = target: Protein kinase C eta type (Homo sapiens) (UniProt P24723); test: Competitive binding affinity to PRKCH (unknown origin) at 10 uM in presence of ATP relative to control
[5] = system: Epidermal growth factor receptor (Homo sapiens), P00533 [L861Q]; test: Competitive binding affinity to EGFR L861Q mutant (unknown origin) at 10 uM in presence of ATP relative to control
Procedure, shortened: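 In vitro ATP-site competition binding assay, part of profiling against a diverse panel of 128 kinases. Each compound was tested at a single concentration of 10 µM. Kinome selectivity was summarized as S15 selectivity scores.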

[6] = target: Serine/threonine-protein kinase 25 (Homo sapiens) (UniProt O00506); test: Competitive binding affinity to YSK1 (unknown origin) at 10 uM in presence of ATP relative to control
[7] = target: T3, Dual specificity mitogen-activated protein kinase kinase 3 (Homo sapiens) (UniProt P46734); test: Competitive binding affinity to MEK3 (unknown origin) at 10 uM in presence of ATP relative to control
T3 sequence (whole entry): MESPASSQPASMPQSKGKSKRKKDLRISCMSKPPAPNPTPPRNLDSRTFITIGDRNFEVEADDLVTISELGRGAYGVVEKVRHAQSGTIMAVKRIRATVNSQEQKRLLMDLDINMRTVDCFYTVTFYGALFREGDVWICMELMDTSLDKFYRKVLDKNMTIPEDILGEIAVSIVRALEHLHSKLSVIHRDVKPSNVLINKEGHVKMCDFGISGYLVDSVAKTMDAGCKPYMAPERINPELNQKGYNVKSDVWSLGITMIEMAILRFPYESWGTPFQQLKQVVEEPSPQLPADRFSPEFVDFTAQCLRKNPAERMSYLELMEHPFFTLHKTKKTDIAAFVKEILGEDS

[8] = target: T4, Serine/threonine-protein kinase 4 (Homo sapiens) (UniProt Q13043); test: Competitive binding affinity to MST1 (unknown origin) at 10 uM in presence of ATP relative to control
T4 sequence (whole entry): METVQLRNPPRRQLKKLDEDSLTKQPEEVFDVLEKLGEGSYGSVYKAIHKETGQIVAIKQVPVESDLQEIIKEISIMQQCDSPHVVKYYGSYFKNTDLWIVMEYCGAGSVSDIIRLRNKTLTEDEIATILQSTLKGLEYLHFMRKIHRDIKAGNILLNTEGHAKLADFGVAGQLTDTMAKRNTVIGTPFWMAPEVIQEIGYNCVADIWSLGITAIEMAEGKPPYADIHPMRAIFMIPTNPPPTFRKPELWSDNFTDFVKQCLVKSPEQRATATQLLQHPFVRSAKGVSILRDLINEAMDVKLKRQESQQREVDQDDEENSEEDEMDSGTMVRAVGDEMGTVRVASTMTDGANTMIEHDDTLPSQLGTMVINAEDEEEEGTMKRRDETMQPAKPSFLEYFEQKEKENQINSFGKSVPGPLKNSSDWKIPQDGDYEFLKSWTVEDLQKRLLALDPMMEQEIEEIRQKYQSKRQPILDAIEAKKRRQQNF

[9] = target: Mitogen-activated protein kinase kinase kinase 10 (Homo sapiens) (UniProt Q02779); test: Competitive binding affinity to MLK2 (unknown origin) at 10 uM in presence of ATP relative to control
[10] = system: Proto-oncogene tyrosine-protein kinase receptor Ret (Homo sapiens), P07949 [M918T]; test: Competitive binding affinity to RET M918T mutant (unknown origin) at 10 uM in presence of ATP relative to control
[11] = target: Glycogen synthase kinase-3 beta (Homo sapiens, UniProt P49841); test: Competitive binding affinity to GSK3beta (unknown origin) at 10 uM in presence of ATP relative to control
Sequence of Glycogen synthase kinase-3 beta (P49841 whole entry, looked up): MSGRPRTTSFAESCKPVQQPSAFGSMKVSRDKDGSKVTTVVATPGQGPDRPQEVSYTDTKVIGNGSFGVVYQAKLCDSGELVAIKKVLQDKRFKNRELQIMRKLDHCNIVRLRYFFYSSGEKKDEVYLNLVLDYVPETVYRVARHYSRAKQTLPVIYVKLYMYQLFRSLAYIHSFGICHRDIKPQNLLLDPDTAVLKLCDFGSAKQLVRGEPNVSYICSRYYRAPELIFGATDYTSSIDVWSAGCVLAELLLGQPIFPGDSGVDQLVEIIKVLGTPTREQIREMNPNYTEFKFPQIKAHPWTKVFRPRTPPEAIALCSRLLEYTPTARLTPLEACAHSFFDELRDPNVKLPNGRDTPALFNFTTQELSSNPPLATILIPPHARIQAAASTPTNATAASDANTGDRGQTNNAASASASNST

Sequence of Protein kinase C eta type (Homo sapiens) (P24723 whole entry): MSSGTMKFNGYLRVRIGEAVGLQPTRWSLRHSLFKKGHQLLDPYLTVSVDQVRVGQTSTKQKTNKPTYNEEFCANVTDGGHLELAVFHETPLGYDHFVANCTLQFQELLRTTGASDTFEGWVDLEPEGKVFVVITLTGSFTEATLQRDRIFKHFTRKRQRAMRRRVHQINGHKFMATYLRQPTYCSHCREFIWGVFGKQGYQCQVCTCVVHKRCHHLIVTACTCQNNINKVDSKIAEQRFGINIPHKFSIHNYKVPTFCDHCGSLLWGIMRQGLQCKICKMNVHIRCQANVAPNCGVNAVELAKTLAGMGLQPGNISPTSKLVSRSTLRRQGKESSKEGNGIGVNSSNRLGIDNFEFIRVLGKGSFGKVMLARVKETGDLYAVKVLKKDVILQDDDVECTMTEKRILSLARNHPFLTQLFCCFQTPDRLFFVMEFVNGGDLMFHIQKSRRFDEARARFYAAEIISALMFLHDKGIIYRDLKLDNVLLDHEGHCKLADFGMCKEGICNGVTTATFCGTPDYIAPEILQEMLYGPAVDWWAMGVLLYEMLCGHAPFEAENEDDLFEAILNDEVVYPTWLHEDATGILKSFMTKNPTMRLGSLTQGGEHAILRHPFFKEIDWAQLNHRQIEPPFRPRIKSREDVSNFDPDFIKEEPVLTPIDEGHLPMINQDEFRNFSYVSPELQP
Sequence of Mitogen-activated protein kinase kinase kinase 10 (Homo sapiens) (Q02779 whole entry, looked up): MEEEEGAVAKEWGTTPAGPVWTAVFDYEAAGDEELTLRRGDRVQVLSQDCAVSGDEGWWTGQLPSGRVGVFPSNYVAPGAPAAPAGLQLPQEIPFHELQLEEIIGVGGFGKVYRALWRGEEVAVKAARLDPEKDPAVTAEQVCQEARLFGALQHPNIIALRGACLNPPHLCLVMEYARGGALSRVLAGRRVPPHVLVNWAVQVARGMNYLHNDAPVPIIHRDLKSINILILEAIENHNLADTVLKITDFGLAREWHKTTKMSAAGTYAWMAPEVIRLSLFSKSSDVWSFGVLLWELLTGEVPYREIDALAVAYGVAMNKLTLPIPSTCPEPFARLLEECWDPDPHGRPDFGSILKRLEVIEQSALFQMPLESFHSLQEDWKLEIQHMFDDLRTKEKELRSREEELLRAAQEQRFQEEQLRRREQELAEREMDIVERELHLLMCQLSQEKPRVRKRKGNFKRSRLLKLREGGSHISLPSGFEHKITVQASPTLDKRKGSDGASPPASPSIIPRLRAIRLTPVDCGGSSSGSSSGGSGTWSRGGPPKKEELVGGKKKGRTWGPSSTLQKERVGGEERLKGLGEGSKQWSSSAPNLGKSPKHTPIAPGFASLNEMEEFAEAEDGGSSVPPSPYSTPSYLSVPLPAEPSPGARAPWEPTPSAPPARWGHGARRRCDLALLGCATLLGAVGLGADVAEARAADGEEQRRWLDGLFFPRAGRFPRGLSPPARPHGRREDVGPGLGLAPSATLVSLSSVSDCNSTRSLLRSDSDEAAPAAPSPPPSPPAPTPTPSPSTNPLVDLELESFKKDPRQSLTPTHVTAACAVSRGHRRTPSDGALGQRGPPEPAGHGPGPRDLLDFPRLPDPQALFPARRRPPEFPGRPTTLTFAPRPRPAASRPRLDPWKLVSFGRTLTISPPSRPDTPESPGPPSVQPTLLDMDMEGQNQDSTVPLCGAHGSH
Sequence of Proto-oncogene tyrosine-protein kinase receptor Ret (Homo sapiens), P07949 [M918T] (P07949 whole entry M918T): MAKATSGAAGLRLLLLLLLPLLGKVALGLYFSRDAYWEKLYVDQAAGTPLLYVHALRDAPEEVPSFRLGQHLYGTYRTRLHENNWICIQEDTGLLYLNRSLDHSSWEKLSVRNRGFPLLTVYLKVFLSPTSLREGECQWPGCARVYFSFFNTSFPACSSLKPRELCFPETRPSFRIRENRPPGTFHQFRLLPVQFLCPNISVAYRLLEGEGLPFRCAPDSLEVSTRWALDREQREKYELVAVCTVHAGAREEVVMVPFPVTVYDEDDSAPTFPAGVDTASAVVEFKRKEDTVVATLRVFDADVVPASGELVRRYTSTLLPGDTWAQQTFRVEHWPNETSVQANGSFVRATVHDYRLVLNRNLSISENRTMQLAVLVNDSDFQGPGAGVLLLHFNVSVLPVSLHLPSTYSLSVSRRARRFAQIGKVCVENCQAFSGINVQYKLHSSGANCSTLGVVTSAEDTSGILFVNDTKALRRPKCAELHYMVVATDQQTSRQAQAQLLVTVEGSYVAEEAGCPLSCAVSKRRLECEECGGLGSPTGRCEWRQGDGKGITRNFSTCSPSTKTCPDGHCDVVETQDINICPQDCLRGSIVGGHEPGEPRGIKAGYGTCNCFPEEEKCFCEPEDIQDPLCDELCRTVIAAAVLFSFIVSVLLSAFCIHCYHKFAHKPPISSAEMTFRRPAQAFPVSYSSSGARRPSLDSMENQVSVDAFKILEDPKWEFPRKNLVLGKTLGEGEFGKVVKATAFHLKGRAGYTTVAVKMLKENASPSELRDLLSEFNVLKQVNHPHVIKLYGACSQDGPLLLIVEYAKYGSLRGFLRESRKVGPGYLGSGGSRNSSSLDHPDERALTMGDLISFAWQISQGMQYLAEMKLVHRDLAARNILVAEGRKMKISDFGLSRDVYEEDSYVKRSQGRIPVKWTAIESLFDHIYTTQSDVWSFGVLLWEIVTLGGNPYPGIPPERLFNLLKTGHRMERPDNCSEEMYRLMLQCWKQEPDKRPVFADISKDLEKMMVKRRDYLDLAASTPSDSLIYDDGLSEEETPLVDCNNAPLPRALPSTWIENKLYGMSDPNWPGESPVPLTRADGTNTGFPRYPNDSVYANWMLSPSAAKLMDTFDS
Sequence of Serine/threonine-protein kinase 25 (Homo sapiens) (O00506 whole entry, looked up): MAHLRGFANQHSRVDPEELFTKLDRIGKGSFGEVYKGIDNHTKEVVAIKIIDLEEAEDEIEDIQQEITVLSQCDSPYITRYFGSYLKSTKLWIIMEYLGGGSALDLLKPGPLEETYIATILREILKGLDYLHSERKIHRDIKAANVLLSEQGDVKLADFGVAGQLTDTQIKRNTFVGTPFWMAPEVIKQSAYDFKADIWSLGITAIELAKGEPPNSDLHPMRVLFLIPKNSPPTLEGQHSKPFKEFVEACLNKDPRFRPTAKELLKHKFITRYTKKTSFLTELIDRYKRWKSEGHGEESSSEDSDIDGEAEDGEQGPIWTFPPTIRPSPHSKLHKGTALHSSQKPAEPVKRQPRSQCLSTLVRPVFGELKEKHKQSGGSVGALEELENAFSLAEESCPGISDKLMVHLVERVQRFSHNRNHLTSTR
Sequence of Serine/threonine-protein kinase 33 (Homo sapiens) (Q9BYT3 whole entry, looked up): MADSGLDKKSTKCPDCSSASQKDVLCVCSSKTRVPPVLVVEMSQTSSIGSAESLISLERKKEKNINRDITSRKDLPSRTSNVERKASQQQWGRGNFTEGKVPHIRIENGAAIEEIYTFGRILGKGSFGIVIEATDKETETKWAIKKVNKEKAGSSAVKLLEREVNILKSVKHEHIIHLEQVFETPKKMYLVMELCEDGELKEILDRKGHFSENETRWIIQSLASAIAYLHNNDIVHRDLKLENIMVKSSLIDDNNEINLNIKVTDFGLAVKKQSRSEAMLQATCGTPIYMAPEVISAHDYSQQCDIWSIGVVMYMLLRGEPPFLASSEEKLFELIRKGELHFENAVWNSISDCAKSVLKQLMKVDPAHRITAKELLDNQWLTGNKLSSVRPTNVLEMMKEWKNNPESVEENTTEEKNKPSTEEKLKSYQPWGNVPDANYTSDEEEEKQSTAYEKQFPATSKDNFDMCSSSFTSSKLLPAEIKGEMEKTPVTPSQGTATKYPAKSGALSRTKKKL

| inhibition [1] | inhibition [2] | inhibition [3] | inhibition [4] | inhibition [5] | inhibition [6] | inhibition [7] | inhibition [8] | inhibition [9] | inhibition [10] | inhibition [11] | SMILES |
| --- | --- | --- | --- | --- | --- | --- | --- | --- | --- | --- | --- |
| 78% | < 50% | 81% | < 50% | < 50% | 77% | 95% | < 50% | < 50% | < 50% | 82% | O[C@H]1CC[C@H](Nc2nccc(-n3ncc4ccccc43)n2)CC1 |
| < 50% | < 50% | < 50% | < 50% | < 50% | 74% | 93% | < 50% | < 50% | < 50% | < 50% | O[C@H]1CC[C@H](Nc2nccc(-n3ccc4ccccc43)n2)CC1 |

The next lines start with the compound.

| SMILES | inhibition [1] | inhibition [2] | inhibition [3] | inhibition [4] | inhibition [5] | inhibition [6] | inhibition [7] | inhibition [8] | inhibition [9] | inhibition [10] | inhibition [11] |
| --- | --- | --- | --- | --- | --- | --- | --- | --- | --- | --- | --- |
| O[C@H]1CC[C@H](Nc2nccc(-c3n[nH]c4ccccc34)n2)CC1 | 98% | – | – | < 50% | < 50% | – | – | – | – | – | – |
| O[C@H]1CC[C@H](Nc2nccc(-n3nnc4ccccc43)n2)CC1 | 75% | 72% | 95% | < 50% | < 50% | 78% | 97% | < 50% | < 50% | < 50% | 100% |
| CS(=O)(=O)CCCOc1cccc2c1ccn2-c1ccnc(N[C@H]2CC[C@H](C(=O)N3CCC(O)CC3)CC2)n1 | – | – | – | – | – | – | – | – | – | – | > 85% |
